Active and inactive are the calls of the source. No cut-off for these calls is given here.
Tests used:
[1] = target: T1, Cysteine protease ATG4B (Homo sapiens, UniProt Q9Y4P1); experiment: Inhibition of Atg4B (unknown origin) using YFP-LC3B-EmGFP as substrate after 40 mins by FRET-based assay
T1 sequence (Q9Y4P1 whole entry): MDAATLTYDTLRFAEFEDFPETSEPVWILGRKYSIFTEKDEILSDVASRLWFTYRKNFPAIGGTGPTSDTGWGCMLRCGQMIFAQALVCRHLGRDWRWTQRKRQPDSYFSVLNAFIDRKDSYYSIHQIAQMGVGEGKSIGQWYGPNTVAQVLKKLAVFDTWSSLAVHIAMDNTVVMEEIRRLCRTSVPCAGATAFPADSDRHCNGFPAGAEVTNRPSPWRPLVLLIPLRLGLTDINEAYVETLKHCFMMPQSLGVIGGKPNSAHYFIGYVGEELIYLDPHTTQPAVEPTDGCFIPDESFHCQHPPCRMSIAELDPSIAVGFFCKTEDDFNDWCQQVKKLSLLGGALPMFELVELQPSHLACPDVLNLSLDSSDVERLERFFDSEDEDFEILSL

[2] = target: T1, Cysteine protease ATG4B; experiment: Inhibition of wild type recombinant Atg4B (unknown origin) expressed in Escherichia coli BL21 DE3 using N-terminal His6-tagged LC3B-PLA2 as substrate after 60 mins by NBD-C6-HPC dye-based fluorescence assay
[3] = target: T2, Cysteine protease ATG4B (Homo sapiens) (UniProt Q9Y4P1); experiment: Inhibition of human recombinant GST-tagged Atg4B expressed in Escherichia coli after 2 to 20 hrs by fluorescence assay
T2 sequence (whole entry): T1 sequence (Q9Y4P1 whole entry)
Outline: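 Fluorogenic peptides of 8, 10, 12 or 16 residues matching pro-LC3B Glu105–Gly120 (N-terminal to scissile Gly120), each C-terminally capped with an aminocarboxycoumarin (ACC) tag. Cleavage by Atg4B at about 20 nM was followed by fluorescence release for up to 20 h.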

[4] = target: T2, Cysteine protease ATG4B (Homo sapiens); experiment: Inhibition of human recombinant GST-tagged Atg4B expressed in Escherichia coli at 5 mM preincubated for 15 mins followed by LC3B-GST substrate addition after 6 mins by SDS-PAGE assay
Outline: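 Enzyme (0.625 ng/µL Atg4B, Tris-HCl buffer) was preincubated with inhibitor for 15 min before [LC3B-GST] (0.4 µg/µL) was added for 6 min. Samples were separated by SDS-PAGE and stained with Oriole. Densitometric optical densities of intact fusion protein, GST and LC3B gave percent uncleaved substrate.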

[5] = target: T2, Cysteine protease ATG4B (Homo sapiens); experiment: Inhibition of human recombinant GST-tagged Atg4B expressed in Escherichia coli at 20 mM using LC3B-GST as substrate measured after 6 mins by SDS-PAGE assay
Outline: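 Atg4B at 0.625 ng/µL in Tris-HCl was mixed with inhibitor without preincubation. [LC3B-GST] at 0.4 µg/µL was then added for 6 min. Products were resolved by SDS-PAGE and stained with Oriole fluorescent gel stain. Percent uncleaved substrate was taken by densitometry as OD(LC3B-GST)/[OD(LC3B-GST)+OD(GST)+OD(LC3B)]×100.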

[6] = target: T2, Cysteine protease ATG4B (Homo sapiens); experiment: Inhibition of human recombinant GST-tagged Atg4B expressed in Escherichia coli at 4 mM using LC3B-GST as substrate preincubated up to 20 mins followed by substrate addition measured after 6 mins by SDS-PAGE assay
[7] = target: T2, Cysteine protease ATG4B (Homo sapiens); experiment: Inhibition of human recombinant GST-tagged Atg4B expressed in Escherichia coli at 4 mM preincubated for 15 mins followed by LC3B-GST substrate addition after 6 mins by SDS-PAGE assay
Outline: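 Recombinant human Atg4B (E. coli-expressed) at 0.625 ng/µL, preincubated 15 min with inhibitor. Then LC3B-GST (0.4 µg/µL) added in Tris-HCl buffer and incubated 6 min. Products resolved by SDS-PAGE and stained with Oriole. % uncleaved substrate derived by densitometry as OD(LC3B-GST)/(sum of all bands). Single representative experiment.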

[8] = target: T2, Cysteine protease ATG4B (Homo sapiens); experiment: Inhibition of human recombinant GST-tagged Atg4B expressed in Escherichia coli at 40 mM using LC3B-GST as substrate measured after 6 mins by SDS-PAGE assay
Outline: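 Recombinant human Atg4B (E. coli) at 0.625 ng/µL, with inhibitor dilutions of 0–40 mM, either preincubated 15 min or not preincubated. LC3B-GST (0.4 µg/µL) added in Tris-HCl buffer for 6 min. SDS-PAGE separation and Oriole staining followed. % uncleaved fusion protein derived from band optical densities. Single representative experiment.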

[9] = target: T1, Cysteine protease ATG4B; experiment: Inhibition of human recombinant GST-tagged Atg4B expressed in Escherichia coli using LC3B-GST as substrate after 6 mins by SDS-PAGE assay

Question: How did the IC50 [1] turn out when `O=C(N[C@@H](Cc1ccccc1)C(=O)CCl)OCc1ccccc1` was run?
Answer: 0.63 µM

Question: For `O=c1oc2c(O)c(O)cc3c(=O)oc4c(O)c(O)cc1c4c23` [ELLAGIC ACID], which IC50 [2] is on record?
Answer: 5.5 µM

Question: And the inhibition [3]?
Answer: Active

Question: For `CCN1C(=O)C=CC1=O`, which inhibition [4] is on record?
Answer: Active

Question: And the inhibition [5]?
Answer: Active

Question: What about the inhibition [6] of the same molecule?
Answer: Active

Question: Which results are given for `NC(=O)CI`?
Answer: inhibition [7]: Active; inhibition [8]: Active

Question: How did the IC50 [2] turn out when `O=C(O)c1cc(O)c(=O)c2c(O)c(O)ccc2c1` [7-DESHYDROXYPYROGALLIN-4-CARBOXYLIC ACID] was run?
Answer: 2.3 µM

Question: What does the source list for `O=C(O)C1=CC(=C(c2ccc(O)c(C(=O)O)c2)c2ccc(O)c(C(=O)O)c2)C=CC1=O` [AURINTRICARBOXYLIC ACID]?
Answer: IC50 [9]: 38 to 45 µM; IC50 [1]: 1.3 µM

Question: With `Cc1sc2nc(C3CCCCC3)nc(SCC(=O)N3CC(=O)Nc4ccccc43)c2c1C` as the molecule, how does the inhibition [3] read?
Answer: Active

Question: `Cc1cc(O)c2c(=O)c3c(O)cc(O)c4c5c(O)cc(O)c6c(=O)c7c(O)cc(C)c8c1c2c(c34)c(c78)c65` [HYPERICIN] was tested. Which IC50 [1] did it give?
Answer: 57 µM

Reference: ChEMBL document CHEMBL3870318, “Inhibitor screening and enzymatic activity determination for autophagy target Atg4B using a gel electrophoresis-based assay” (Eur J Med Chem, 2016)
